Published values gathered from unrelated publications.
Lines come from different studies, so protocols differ.
CDK13: Cyclin-dependent kinase 13 (CDK13, Homo sapiens, UniProt Q14004)
CDK13 with cyclin K: Cyclin-dependent kinase 13, with cyclin K (CDK13, Homo sapiens, UniProt Q14004)

Structure (SMILES) | target | test | conditions | endpoint | result
CN([C@@H]1CCc2c(CC(=O)O)c3cc(S(C)(=O)=O)ccc3n2C1)S(=O)(=O)c1ccc(F)cc1 | CDK13 | cell-free assay, competition with immobilised ligand | 1 µM | remaining binding | 86%
Cc1ccc(C(=O)NCc2ccsc2)cc1C#Cc1cn(C(C)C)c2ncnc(N)c12 | CDK13 with cyclin K | enzyme activity, inhibitor | 1 µM | activity vs control | 85%
CN(C)c1nccc(-c2cnc3ncccn23)n1 | CDK13 | binding | 1 µM | remaining binding | 58%
CN1CC(Oc2cnc(C#N)cc2-c2ccn3nc(NC(=O)C4CC4)cc3c2)C1 | CDK13 with cyclin K | enzyme activity, inhibitor | 1 µM | inhibition | 1%
C[C@H](NC(=O)c1cnc2n1[C@](C)(Cc1ccc(C#N)cc1)C(=O)N2c1cc(Cl)c(F)c(Cl)c1)C(=O)NC1(c2ccccn2)CC1 | CDK13 | cell-free assay, competition with immobilised ligand | 1 µM | remaining binding | 100%
COc1cc(Cl)c(C(=O)N[C@@H](CN[C@H]2CC[C@@H](N)CC2)Cc2ccc(C#N)cc2)cc1-c1ccc(CN[C@H](C)c2ccc(C)cc2)o1 | CDK13 with cyclin K | enzyme activity, inhibitor | 1 µM | remaining activity | 107%
Cc1ccc(C(=O)Nc2ccc(CN3CCN(C)CC3)c(C(F)(F)F)c2)cc1C#Cc1cnc2cccnn12 | CDK13 | enzyme activity, inhibitor | 23.5 nM | remaining activity | 6.4%
Nc1ncnc2occ(-c3ccc(NC(=O)Nc4cc(C(F)(F)F)ccc4F)cc3)c12 | CDK13 | cell-free assay, inhibitor | 20 µM | remaining signal | 0.1%
